Test results taken from PubChem BioAssay.
Active and inactive are the calls of the source. Cut-off read from the data, not from the text of the source, unless noted: active = inhibition above about 30%; inactive = the rest.

Columns and labels:
[1] = Her2 expression decrease, cell viability multiplex – SKBR3 breast tumor cells, AlphaScreen, ATP viability, primary screen (AID 461;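 active = Her2 level under about 52% in both replicate screens, with viability over 70% of control, limit read from the data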;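 for Her2 level: lower value means less Her2 protein in the cells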;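 for viability: percent of carrier control wells set as 100% viability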); conditions: SKBR3 Her2 protein level, 18-24 h, measured here: SKBR3 viability, ATP luminescence, at 10 µM
[2] = biological target: Receptor tyrosine-protein kinase erbB-2 (Homo sapiens) (UniProt P04626); assay: as above; conditions: 18-24 h, at 10 µM, stronger effect = lower value
[3] = reduced viability of SK-BR-3 breast cancer cells – cell-based, 24 h, human, pilot screen (AID 572;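 active = viability at or below 10% of carrier control in both of two separate runs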;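 note: compound exposure lasted between 18 and 24 h rather than exactly 24 h; 100% = carrier-treated control wells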); conditions: SK-BR-3 viability, CellTiter-Glo luminescence, at 10 µM, stronger effect = lower value
[4] = HUVEC growth inhibition – cell-based, human, primary screen (AID 575;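 active = viability at or below 30% in both replicate assays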;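 note: 100% = median of untreated cell wells with 0.1% DMSO on each plate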); conditions: HUVEC proliferation, CellTiter-Glo luminescence, 72 h; at 10 µM; stronger effect = lower value
Summary of the method: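 Assay system: primary human umbilical vein endothelial cells / Buffer or medium: endothelial basal medium with 2% FBS plus growth supplements / Compound dosing: one dose, 10 µM final, 0.1% DMSO / Timing: 72 h treatment at 37 °C / Signal: CTG luminescence / Benchmarks: 32 DMSO-only cell-control wells (high), 32 MePR drug-control wells (low) per plate / Plate: collagen-coated 384-well format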

[5] = H69AR cell proliferation blockers – human, duplicate replicates, primary screen (AID 580;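 active = viability at or under a set limit in both replicates, limit being median viability minus 3 SD, cut at about 48% in these data, passing the limit was not always enough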;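 note: 100% = mean luminescence of untreated wells and 0% = no signal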); conditions: H69AR lung tumor cells viability, ATP luminescence, 72 h; at 10 µM; stronger effect = lower value
[6] = MRP1 drug-resistance reversers in H69AR cells – cell-based, doxorubicin co-treatment, pilot screen (AID 601;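 active = viability loss from added drug above about 55%, and viability with drug at most 40%, in both replicates, limit read from the data, passing the limit was not always enough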); conditions: CellTiter-Glo, 72 h, at 10 µM; for differential viability (reversal): stronger effect = higher value
[7] = yeast transport mutant growth inhibition pilot in 384-well plates, post-Golgi transport modulator project (AID 636; in the data active = inhibition above about 31%); conditions: absorbance 615 nm, about 18 h, stronger effect = higher value
[8] = growth suppression of yeast trafficking mutant, preliminary HTS, modulators of trafficking downstream of Golgi apparatus project, 1536-format plate, OD 615 nm (AID 637); conditions: yeast transport mutant growth, absorbance 615 nm, 18 h; stronger effect = higher value
[9] = H69AR cells + 2 uM doxorubicin, measured here: viability with 2 uM doxorubicin, stronger effect = lower value
[10] = H69AR cells, compound alone cytotoxicity

Sequence of Receptor tyrosine-protein kinase erbB-2 (Homo sapiens) (P04626 whole entry, looked up): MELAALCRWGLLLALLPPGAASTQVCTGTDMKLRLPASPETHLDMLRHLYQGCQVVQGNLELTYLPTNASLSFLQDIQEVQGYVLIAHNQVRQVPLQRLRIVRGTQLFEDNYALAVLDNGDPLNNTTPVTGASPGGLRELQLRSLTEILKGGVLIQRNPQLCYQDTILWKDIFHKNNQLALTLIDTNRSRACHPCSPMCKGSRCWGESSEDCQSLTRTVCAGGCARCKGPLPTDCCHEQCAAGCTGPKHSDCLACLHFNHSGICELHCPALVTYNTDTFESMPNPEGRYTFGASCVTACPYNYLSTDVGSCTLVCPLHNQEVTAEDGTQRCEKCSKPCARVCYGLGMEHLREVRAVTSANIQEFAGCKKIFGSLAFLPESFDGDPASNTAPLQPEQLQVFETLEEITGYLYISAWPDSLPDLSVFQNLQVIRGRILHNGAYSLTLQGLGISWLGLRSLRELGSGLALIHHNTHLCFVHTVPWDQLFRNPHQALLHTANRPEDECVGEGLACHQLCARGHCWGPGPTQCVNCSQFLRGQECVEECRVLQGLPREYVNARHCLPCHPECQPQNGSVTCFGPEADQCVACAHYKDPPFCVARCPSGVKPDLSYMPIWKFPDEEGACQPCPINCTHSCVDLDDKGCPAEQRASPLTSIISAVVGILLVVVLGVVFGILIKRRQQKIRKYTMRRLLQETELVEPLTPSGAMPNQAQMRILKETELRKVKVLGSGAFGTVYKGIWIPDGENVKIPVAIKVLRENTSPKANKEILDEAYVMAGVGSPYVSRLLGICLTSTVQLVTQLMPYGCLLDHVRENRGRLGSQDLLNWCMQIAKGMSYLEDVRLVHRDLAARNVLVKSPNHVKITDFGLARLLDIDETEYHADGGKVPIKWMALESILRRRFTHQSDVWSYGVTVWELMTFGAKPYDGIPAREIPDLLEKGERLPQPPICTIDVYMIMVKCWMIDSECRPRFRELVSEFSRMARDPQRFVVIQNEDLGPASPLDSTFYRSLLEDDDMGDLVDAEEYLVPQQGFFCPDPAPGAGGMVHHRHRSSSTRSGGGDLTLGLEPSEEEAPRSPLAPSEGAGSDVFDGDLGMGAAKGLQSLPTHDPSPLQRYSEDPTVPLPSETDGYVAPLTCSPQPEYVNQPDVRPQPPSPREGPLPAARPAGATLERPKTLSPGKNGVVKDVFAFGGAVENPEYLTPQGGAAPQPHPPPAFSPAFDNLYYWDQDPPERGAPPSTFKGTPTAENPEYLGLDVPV

Structure (SMILES): Cn1c(=O)[nH]c(=O)c2c1nc(N(CCO)Cc1ccccc1)n2Cc1ccccc1Cl
- viability [1]: 90.5%
- Her2 level [2]: 82.5% (inactive)
- viability [3]: 90.5% (inactive)
- viability [4]: 80.2% (inactive)
- viability [5]: 81.6% (inactive)
- differential viability (reversal) ([6]; H69AR cells + 2 uM doxorubicin): 26% (inactive)
- viability [6, 9]: 55.6%
- viability [6, 10]: 81.6%
- inhibition [7]: -5.47% (inactive)
- inhibition [8]: 3.44% (inactive)

Structure (SMILES): COc1ccc2nc(N3CCC(C)CC3)c(C#N)cc2c1
- viability [1]: 108%
- Her2 level [2]: 101% (inactive)
- viability [3]: 108% (inactive)
- viability [4]: 86.6% (inactive)
- viability [5]: 26.8% (active)
- differential viability (reversal) ([6]; H69AR cells + 2 uM doxorubicin): 3.77% (inactive)
- viability [6, 9]: 23%
- viability [6, 10]: 26.8%
- inhibition [7]: -5.33% (inactive)
- inhibition [8]: 2.62% (inactive)

Structure (SMILES): Cc1cc(C)cc(N2CCCn3c2nc2c3c(=O)n(CCN3CCOCC3)c(=O)n2C)c1
- viability [1]: 101%
- Her2 level [2]: 81% (inactive)
- viability [3]: 101% (inactive)
- viability [4]: 97.2% (inactive)
- viability [5]: 83.3% (inactive)
- differential viability (reversal) ([6]; H69AR cells + 2 uM doxorubicin): -0.035% (inactive)
- viability [6, 9]: 83.3%
- viability [6, 10]: 83.3%
- inhibition [7]: -7.2% (inactive)
- inhibition [8]: -3.44% (inactive)

Structure (SMILES): Cc1ccc(C)c(N2CCN(C(=O)C3CCN(S(=O)(=O)c4c(C)noc4C)CC3)CC2)c1
- viability [1]: 104%
- Her2 level [2]: 72% (inactive)
- viability [3]: 104% (inactive)
- viability [4]: 74.8% (inactive)
- viability [5]: 83.4% (inactive)
- differential viability (reversal) ([6]; H69AR cells + 2 uM doxorubicin): 27.8% (inactive)
- viability [6, 9]: 55.6%
- viability [6, 10]: 83.4%
- inhibition [7]: -2.89% (inactive)
- inhibition [8]: -3.97% (inactive)

Structure (SMILES): CCCOc1cc(C)c(S(=O)(=O)N2CCN(C)CC2)cc1C
- viability [1]: 89%
- Her2 level [2]: 99% (inactive)
- viability [3]: 89% (inactive)
- viability [4]: 104% (inactive)
- viability [5]: 95.2% (inactive)
- differential viability (reversal) ([6]; H69AR cells + 2 uM doxorubicin): 2.26% (inactive)
- viability [6, 9]: 92.9%
- viability [6, 10]: 95.2%
- inhibition [7]: -1.58% (inactive)
- inhibition [8]: 5.41% (inactive)

Structure (SMILES): COc1ccc(-n2c(Cc3cccn3C)nnc2SCC(=O)NCC2CCCO2)cc1 (stereo not given)
- viability [1]: 100%
- Her2 level [2]: 107% (inactive)
- viability [3]: 100% (inactive)
- viability [4]: 93.9% (inactive)
- viability [5]: 100% (inactive)
- differential viability (reversal) ([6]; H69AR cells + 2 uM doxorubicin): 7.7% (inactive)
- viability [6, 9]: 92.3%
- viability [6, 10]: 100%
- inhibition [7]: -0.9% (inactive)
- inhibition [8]: 3% (inactive)

Structure (SMILES): Brc1cccc(-c2cnc3n2CCCCC3)c1
- viability [1]: 95.5%
- Her2 level [2]: 89.5% (inactive)
- viability [3]: 95.5% (inactive)
- viability [4]: 67.1% (inactive)
- viability [5]: 91.5% (inactive)
- differential viability (reversal) ([6]; H69AR cells + 2 uM doxorubicin): 11.1% (inactive)
- viability [6, 9]: 80.4%
- viability [6, 10]: 91.5%
- inhibition [7]: -6.53% (inactive)
- inhibition [8]: 4.26% (inactive)

Structure (SMILES): O=C(O)CCNc1nc(-c2ccccc2)nc2ccccc12
- viability [1]: 87%
- Her2 level [2]: 102% (inactive)
- viability [3]: 87% (inactive)
- viability [4]: 96.3% (inactive)
- viability [5]: 91.1% (inactive)
- differential viability (reversal) ([6]; H69AR cells + 2 uM doxorubicin): -2.72% (inactive)
- viability [6, 9]: 93.8%
- viability [6, 10]: 91.1%
- inhibition [7]: -0.13% (inactive)
- inhibition [8]: -1.11% (inactive)

Structure (SMILES): O=c1oc2ccccc2c2nccnc12
- viability [1]: 93.5%
- Her2 level [2]: 115% (inactive)
- viability [3]: 93.5% (inactive)
- viability [4]: 103% (inactive)
- viability [5]: 96.5% (inactive)
- differential viability (reversal) ([6]; H69AR cells + 2 uM doxorubicin): 5.08% (inactive)
- viability [6, 9]: 91.4%
- viability [6, 10]: 96.5%
- inhibition [7]: -0.13% (inactive)
- inhibition [8]: -9.5% (inactive)

Structure (SMILES): O=C(COC(=O)c1ccccc1Oc1ccccc1)NC1CCS(=O)(=O)C1 (stereo not given)
- viability [1]: 107%
- Her2 level [2]: 104% (inactive)
- viability [3]: 107% (inactive)
- viability [4]: 98.8% (inactive)
- viability [5]: 90% (inactive)
- differential viability (reversal) ([6]; H69AR cells + 2 uM doxorubicin): -8.6% (inactive)
- viability [6, 9]: 98.6%
- viability [6, 10]: 90%
- inhibition [7]: 0.54% (inactive)
- inhibition [8]: -5.57% (inactive)
